Assay results taken from ChEMBL document CHEMBL1649256, “Comparison of assessment of oxygen consumption, Etest, and CLSI M38-A2 broth microdilution methods for evaluation of the susceptibility of Aspergillus fumigatus to posaconazole” (2009).
≈ marks a conversion by molar mass, not a printed value.

Tests used:
Assay type in all cases: functional
Aspergillus fumigatus [1] = assay: Antimicrobial activity against Aspergillus fumigatus isolate 23 after 24 hrs by Etest; settings: isolate 23, 24 h
Outline: (§1)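 Etest strips on RPMI 1640 agar with 2% glucose, pH 7.0, run per manufacturer's instructions. Incubated at 35°C; MIC read at 24 h.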

Aspergillus fumigatus [2] = assay: Antimicrobial activity against Aspergillus fumigatus isolate 45 after 48 hrs by Etest; settings: isolate 45, 48 h
Aspergillus fumigatus [3] = assay: Antimicrobial activity against Aspergillus fumigatus isolate 13 after 48 hrs by Etest; settings: isolate 13, 48 h
Outline: (§2)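 Posaconazole Etest strips placed on RPMI 1640 agar with 2% glucose, pH 7.0, and run per the strip maker's instructions. Incubation at 35°C, with the MIC read at 24 h and at 48 h.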

Aspergillus fumigatus [4] = assay: Antimicrobial activity against Aspergillus fumigatus isolate 34 after 24 hrs by Etest; settings: isolate 34, 24 h
Outline: (§3)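 Posaconazole Etest strips on RPMI 1640 agar with 2% glucose, pH 7.0, run per the strip maker's instructions. Incubated at 35°C. MIC read at 24 h and at 48 h, matching the time in each line.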

Aspergillus fumigatus [5] = assay: Antimicrobial activity against Aspergillus fumigatus isolate 7 after 48 hrs by Etest; settings: isolate 7, 48 h
Aspergillus fumigatus [6] = assay: Antimicrobial activity against Aspergillus fumigatus isolate 4 after 24 hrs by Etest; settings: isolate 4, 24 h; outline: as §3
Aspergillus fumigatus [7] = assay: Antimicrobial activity against Aspergillus fumigatus isolate 36 after 48 hrs by Etest; settings: isolate 36, 48 h; outline: as §3
Aspergillus fumigatus [8] = assay: Antimicrobial activity against Aspergillus fumigatus isolate 40 after 48 hrs by Etest; settings: isolate 40, 48 h; outline: as §3
Aspergillus fumigatus [9] = assay: Antimicrobial activity against Aspergillus fumigatus isolate 44 by oxygen consumption method
Aspergillus fumigatus [10] = assay: Antimicrobial activity against Aspergillus fumigatus isolate 7 by oxygen consumption method
Aspergillus fumigatus [11] = assay: Antimicrobial activity against Aspergillus fumigatus isolate 41 by CLSI M38-A2 broth microdilution method
Outline: (§4)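 CLSI M38-A2 broth microdilution with posaconazole. MIC taken as the lowest concentration with no visible growth at 48 h. C. parapsilosis ATCC 22019 and C. krusei ATCC 6258 were included as QC strains in every run.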

Aspergillus fumigatus [12] = assay: Antimicrobial activity against Aspergillus fumigatus isolate 28 after 48 hrs by Etest; settings: isolate 28, 48 h
Outline: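 Etest strips on RPMI 1640 agar with 2% glucose, pH 7.0, run per manufacturer's instructions. Incubated at 35°C; MIC read at 48 h.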

Aspergillus fumigatus [13] = assay: Antimicrobial activity against Aspergillus fumigatus isolate 48 after 48 hrs by Etest; settings: isolate 48, 48 h
Aspergillus fumigatus [14] = assay: Antimicrobial activity against Aspergillus fumigatus isolate 15 after 24 hrs by Etest; settings: isolate 15, 24 h; outline: as §2
Aspergillus fumigatus [15] = assay: Antimicrobial activity against Aspergillus fumigatus isolate 41 after 48 hrs by Etest; settings: isolate 41, 48 h; outline: as §3
Aspergillus fumigatus [16] = assay: Antimicrobial activity against Aspergillus fumigatus isolate 29 by CLSI M38-A2 broth microdilution method
Outline: (§5)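 Reference broth microdilution per CLSI M38-A2. MIC read as absence of visible growth at 48 h. C. parapsilosis ATCC 22019 and C. krusei ATCC 6258 QC strains run in each test session.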

Aspergillus fumigatus [17] = assay: Antimicrobial activity against Aspergillus fumigatus isolate 12 by oxygen consumption method
Outline: (§6)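 Conidial suspension in RPMI 1640 broth with posaconazole at 0.25 and 2 μg/ml. Tubes agitated 12 h at 37°C in a biological oxygen monitor. Available oxygen was monitored continuously, and the MIC was assigned from the oxygen quantification.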

Aspergillus fumigatus [18] = assay: Antimicrobial activity against Aspergillus fumigatus isolate 12 after 24 hrs by Etest; settings: isolate 12, 24 h; outline: as §2
Aspergillus fumigatus [19] = assay: Antimicrobial activity against Aspergillus fumigatus isolate 43 after 48 hrs by Etest; settings: isolate 43, 48 h; outline: as §3
Aspergillus fumigatus [20] = assay: Antimicrobial activity against Aspergillus fumigatus isolate 43 by CLSI M38-A2 broth microdilution method
Aspergillus fumigatus [21] = assay: Antimicrobial activity against Aspergillus fumigatus isolate 41 after 24 hrs by Etest; settings: isolate 41, 24 h; outline: as §3
Aspergillus fumigatus [22] = assay: Antimicrobial activity against Aspergillus fumigatus isolate 39 after 24 hrs by Etest; settings: isolate 39, 24 h; outline: as §3
Aspergillus fumigatus [23] = assay: Antimicrobial activity against Aspergillus fumigatus isolate 11 by oxygen consumption method; outline: as §6
Aspergillus fumigatus [24] = assay: Antimicrobial activity against Aspergillus fumigatus isolate 9 after 24 hrs by Etest; settings: isolate 9, 24 h
Aspergillus fumigatus [25] = assay: Antimicrobial activity against Aspergillus fumigatus isolate 23 by oxygen consumption method
Outline: (§7)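 Conidial suspension in RPMI 1640 broth, 1.5 ml, with two drug concentrations (0.25 and 2 μg/ml). Tubes agitated 12 h at 37°C in a biological oxygen monitor. Available oxygen monitored continuously and quantified to assign the MIC.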

Aspergillus fumigatus [26] = assay: Antimicrobial activity against Aspergillus fumigatus isolate 19 after 48 hrs by Etest; settings: isolate 19, 48 h; outline: as §2
Aspergillus fumigatus [27] = assay: Antimicrobial activity against Aspergillus fumigatus isolate 6 after 24 hrs by Etest; settings: isolate 6, 24 h
Aspergillus fumigatus [28] = assay: Antimicrobial activity against Aspergillus fumigatus isolate 17 after 48 hrs by Etest; settings: isolate 17, 48 h; outline: as §2
Aspergillus fumigatus [29] = assay: Antimicrobial activity against Aspergillus fumigatus isolate 3 after 24 hrs by Etest; settings: isolate 3, 24 h; outline: as §1
Aspergillus fumigatus [30] = assay: Antimicrobial activity against Aspergillus fumigatus isolate 37 by CLSI M38-A2 broth microdilution method; outline: as §4
Aspergillus fumigatus [31] = assay: Antimicrobial activity against Aspergillus fumigatus isolate 38 after 24 hrs by Etest; settings: isolate 38, 24 h; outline: as §3
Aspergillus fumigatus [32] = assay: Antimicrobial activity against Aspergillus fumigatus isolate 48 after 24 hrs by Etest; settings: isolate 48, 24 h
Aspergillus fumigatus [33] = assay: Antimicrobial activity against Aspergillus fumigatus isolate 26 by oxygen consumption method; outline: as §7
Aspergillus fumigatus [34] = assay: Antimicrobial activity against Aspergillus fumigatus isolate 38 by CLSI M38-A2 broth microdilution method; outline: as §4
Aspergillus fumigatus [35] = assay: Antimicrobial activity against Aspergillus fumigatus isolate 44 by CLSI M38-A2 broth microdilution method
Aspergillus fumigatus [36] = assay: Antimicrobial activity against Aspergillus fumigatus isolate 1 by CLSI M38-A2 broth microdilution method
Outline: (§8)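 Posaconazole broth microdilution follows CLSI M38-A2. The MIC is the lowest concentration with no visible growth at 48 h. Candida parapsilosis ATCC 22019 and Candida krusei ATCC 6258 were included as QC strains in every run.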

Aspergillus fumigatus [37] = assay: Antimicrobial activity against Aspergillus fumigatus isolate 7 after 24 hrs by Etest; settings: isolate 7, 24 h
Aspergillus fumigatus [38] = assay: Antimicrobial activity against Aspergillus fumigatus isolate 33 by CLSI M38-A2 broth microdilution method; outline: as §4
Aspergillus fumigatus [39] = assay: Antimicrobial activity against Aspergillus fumigatus isolate 28 by CLSI M38-A2 broth microdilution method; outline: as §5
Aspergillus fumigatus [40] = assay: Antimicrobial activity against Aspergillus fumigatus isolate 16 by CLSI M38-A2 broth microdilution method; outline: as §8
Aspergillus fumigatus [41] = assay: Antimicrobial activity against Aspergillus fumigatus isolate 18 by oxygen consumption method; outline: as §6
Aspergillus fumigatus [42] = assay: Antimicrobial activity against Aspergillus fumigatus isolate 2 by oxygen consumption method; outline: as §6
Aspergillus fumigatus [43] = assay: Antimicrobial activity against Aspergillus fumigatus isolate 7 by CLSI M38-A2 broth microdilution method
Aspergillus fumigatus [44] = assay: Antimicrobial activity against Aspergillus fumigatus isolate 9 after 48 hrs by Etest; settings: isolate 9, 48 h
Aspergillus fumigatus [45] = assay: Antimicrobial activity against Aspergillus fumigatus isolate 6 by CLSI M38-A2 broth microdilution method
Aspergillus fumigatus [46] = assay: Antimicrobial activity against Aspergillus fumigatus isolate 13 after 24 hrs by Etest; settings: isolate 13, 24 h; outline: as §2

## CC[C@@H]([C@H](C)O)n1ncn(-c2ccc(N3CCN(c4ccc(OC[C@@H]5CO[C@@](Cn6cncn6)(c6ccc(F)cc6F)C5)cc4)CC3)cc2)c1=O [POSACONAZOLE]
Aspergillus fumigatus [1]
  MIC: 0.25 µg/mL (≈ 0.357 µM)
Aspergillus fumigatus [2]
  MIC: 0.125 µg/mL (≈ 0.178 µM)
Aspergillus fumigatus [3]
  MIC: 0.25 µg/mL (≈ 0.357 µM)
Aspergillus fumigatus [4]
  MIC: ≤ 0.03 µg/mL
Aspergillus fumigatus [5]
  MIC: 0.25 µg/mL (≈ 0.357 µM)
Aspergillus fumigatus [6]
  MIC: 0.125 µg/mL (≈ 0.178 µM)
Aspergillus fumigatus [7]
  MIC: 0.06 µg/mL (≈ 0.0856 µM)
Aspergillus fumigatus [8]
  MIC: 0.25 µg/mL (≈ 0.357 µM)
Aspergillus fumigatus [9]
  MIC: ≤ 0.25 µg/mL
Aspergillus fumigatus [10]
  MIC: ≤ 0.25 µg/mL
Aspergillus fumigatus [11]
  MIC: 0.06 µg/mL (≈ 0.0856 µM)
Aspergillus fumigatus [12]
  MIC: 0.25 µg/mL (≈ 0.357 µM)
Aspergillus fumigatus [13]
  MIC: ≤ 0.03 µg/mL
Aspergillus fumigatus [14]
  MIC: 0.06 µg/mL (≈ 0.0856 µM)
Aspergillus fumigatus [15]
  MIC: ≤ 0.03 µg/mL
Aspergillus fumigatus [16]
  MIC: 0.125 µg/mL (≈ 0.178 µM)
Aspergillus fumigatus [17]
  MIC: ≤ 0.25 µg/mL
Aspergillus fumigatus [18]
  MIC: 0.25 µg/mL (≈ 0.357 µM)
Aspergillus fumigatus [19]
  MIC: 0.06 µg/mL (≈ 0.0856 µM)
Aspergillus fumigatus [20]
  MIC: 0.125 µg/mL (≈ 0.178 µM)
Aspergillus fumigatus [21]
  MIC: ≤ 0.03 µg/mL
Aspergillus fumigatus [22]
  MIC: 1 µg/mL (≈ 1.43 µM)
Aspergillus fumigatus [23]
  MIC: ≤ 0.25 µg/mL
Aspergillus fumigatus [24]
  MIC: 0.25 µg/mL (≈ 0.357 µM)
Aspergillus fumigatus [25]
  MIC: ≤ 0.25 µg/mL
Aspergillus fumigatus [26]
  MIC: 0.25 µg/mL (≈ 0.357 µM)
Aspergillus fumigatus [27]
  MIC: 1 µg/mL (≈ 1.43 µM)
Aspergillus fumigatus [28]
  MIC: 0.25 µg/mL (≈ 0.357 µM)
Aspergillus fumigatus [29]
  MIC: 1 µg/mL (≈ 1.43 µM)
Aspergillus fumigatus [30]
  MIC: 0.125 µg/mL (≈ 0.178 µM)
Aspergillus fumigatus [31]
  MIC: 0.06 µg/mL (≈ 0.0856 µM)
Aspergillus fumigatus [32]
  MIC: ≤ 0.03 µg/mL
Aspergillus fumigatus [33]
  MIC: ≥ 0.5 µg/mL
Aspergillus fumigatus [34]
  MIC: 0.125 µg/mL (≈ 0.178 µM)
Aspergillus fumigatus [35]
  MIC: 0.06 µg/mL (≈ 0.0856 µM)
Aspergillus fumigatus [36]
  MIC: 1 µg/mL (≈ 1.43 µM)
Aspergillus fumigatus [37]
  MIC: 0.25 µg/mL (≈ 0.357 µM)
Aspergillus fumigatus [38]
  MIC: 0.125 µg/mL (≈ 0.178 µM)
Aspergillus fumigatus [39]
  MIC: 0.25 µg/mL (≈ 0.357 µM)
Aspergillus fumigatus [40]
  MIC: 0.125 µg/mL (≈ 0.178 µM)
Aspergillus fumigatus [41]
  MIC: ≤ 0.25 µg/mL
Aspergillus fumigatus [42]
  MIC: ≥ 0.5 µg/mL
Aspergillus fumigatus [43]
  MIC: 0.25 µg/mL (≈ 0.357 µM)
Aspergillus fumigatus [44]
  MIC: 0.5 µg/mL (≈ 0.713 µM)
Aspergillus fumigatus [45]
  MIC: 0.125 µg/mL (≈ 0.178 µM)
Aspergillus fumigatus [46]
  MIC: 0.25 µg/mL (≈ 0.357 µM)
